ChEMBL document CHEMBL5376013, “Design, synthesis and biological evaluation of novel morpholinopyrimidine-5-carbonitrile derivatives as dual PI3K/mTOR inhibitors” (RSC Med Chem, 2024)

What was measured:
Assay type in all cases: functional
Details in all cases: read-out: GI
CCRF-CEM = experiment: Antitumor activity against human CCRF-CEM cells assessed as growth inhibition at 10 uM relative to control
Procedure, shortened: (§1)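 After drug addition, plates were incubated 48 h at 37 °C under 5% CO2. Adherent cells were fixed with cold TCA (10% final, 60 min, 4 °C) and suspension cells with 16% final TCA. Staining used 0.4% SRB in 1% acetic acid, solubilized in 10 mM trizma, read at A515. Percent growth was calculated from time-zero, control and treated absorbances.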

K562 = experiment: Antitumor activity against human K562 cells assessed as growth inhibition at 10 uM relative to control; procedure, shortened: as §1
MOLT-4 = experiment: Antitumor activity against human MOLT-4 cells assessed as growth inhibition at 10 uM relative to control; procedure, shortened: as §1
RPMI-8226 = experiment: Antitumor activity against human RPMI-8226 cells assessed as growth inhibition at 10 uM relative to control; procedure, shortened: as §1
EKVX = experiment: Antitumor activity against human EKVX cells assessed as growth inhibition at 10 uM relative to control; procedure, shortened: as §1
NCI-H226 = experiment: Antitumor activity against human NCI-H226 cells assessed as growth inhibition at 10 uM relative to control; procedure, shortened: as §1
NCI-H23 = experiment: Antitumor activity against human NCI-H23 cells assessed as growth inhibition at 10 uM relative to control; procedure, shortened: as §1
NCI-H322M = experiment: Antitumor activity against human NCI-H322M cells assessed as growth inhibition at 10 uM relative to control; procedure, shortened: as §1
NCI-H522 = experiment: Antitumor activity against human NCI-H522 cells assessed as growth inhibition at 10 uM relative to control; procedure, shortened: as §1
COLO 205 = experiment: Antitumor activity against human COLO 205 cells assessed as growth inhibition at 10 uM relative to control; procedure, shortened: as §1
HCT-116 = experiment: Antitumor activity against human HCT-116 cells assessed as growth inhibition at 10 uM relative to control; procedure, shortened: as §1
HCT-15 = experiment: Antitumor activity against human HCT-15 cells assessed as growth inhibition at 10 uM relative to control; procedure, shortened: as §1
HT-29 = experiment: Antitumor activity against human HT-29 cells assessed as growth inhibition at 10 uM relative to control; procedure, shortened: as §1
KM12 = experiment: Antitumor activity against human KM12 cells assessed as growth inhibition at 10 uM relative to control; procedure, shortened: as §1
SW-620 = experiment: Antitumor activity against human SW-620 cells assessed as growth inhibition at 10 uM relative to control
Procedure, shortened: (§2)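 Drug exposure 48 h at 37 °C, 5% CO2. Adherent cells fixed with cold TCA (10% final), suspension cells with TCA (16% final). Stained with 0.4% SRB in 1% acetic acid, dissolved in 10 mM Tris, A515. Growth relative to time-zero and untreated control.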

SF-268 = experiment: Antitumor activity against human SF-268 cells assessed as growth inhibition at 10 uM relative to control; procedure, shortened: as §1
SF-539 = experiment: Antitumor activity against human SF-539 cells assessed as growth inhibition at 10 uM relative to control; procedure, shortened: as §1
SNB-19 = experiment: Antitumor activity against human SNB-19 cells assessed as growth inhibition at 10 uM relative to control; procedure, shortened: as §2
SNB-75 = experiment: Antitumor activity against human SNB-75 cells assessed as growth inhibition at 10 uM relative to control; procedure, shortened: as §2
U-251 = experiment: Antitumor activity against human U-251 cells assessed as growth inhibition at 10 uM relative to control; procedure, shortened: as §2
LOX IMVI = experiment: Antitumor activity against human LOX IMVI cells assessed as growth inhibition at 10 uM relative to control; procedure, shortened: as §1
Malme-3M = experiment: Antitumor activity against human Malme-3M cells assessed as growth inhibition at 10 uM relative to control; procedure, shortened: as §1
M14 = experiment: Antitumor activity against human M14 cells assessed as growth inhibition at 10 uM relative to control; procedure, shortened: as §1
MDA-MB-435 = experiment: Antitumor activity against human MDA-MB-435 cells assessed as growth inhibition at 10 uM relative to control; procedure, shortened: as §1
SK-MEL-2 = experiment: Antitumor activity against human SK-MEL-2 cells assessed as growth inhibition at 10 uM relative to control; procedure, shortened: as §1
SK-MEL-28 = experiment: Antitumor activity against human SK-MEL-28 cells assessed as growth inhibition at 10 uM relative to control; procedure, shortened: as §2
SK-MEL-5 = experiment: Antitumor activity against human SK-MEL-5 cells assessed as growth inhibition at 10 uM relative to control; procedure, shortened: as §2
UACC-257 = experiment: Antitumor activity against human UACC-257 cells assessed as growth inhibition at 10 uM relative to control; procedure, shortened: as §2
UACC-62 = experiment: Antitumor activity against human UACC-62 cells assessed as growth inhibition at 10 uM relative to control; procedure, shortened: as §2
OVCAR-3 = experiment: Antitumor activity against human OVCAR-3 cells assessed as growth inhibition at 10 uM relative to control; procedure, shortened: as §1
OVCAR-5 = experiment: Antitumor activity against human OVCAR-5 cells assessed as growth inhibition at 10 uM relative to control; procedure, shortened: as §1
OVCAR-8 = experiment: Antitumor activity against human OVCAR-8 cells assessed as growth inhibition at 10 uM relative to control; procedure, shortened: as §1
NCI/ADR-RES = experiment: Antitumor activity against human NCI-ADR-RES cells assessed as growth inhibition at 10 uM relative to control; procedure, shortened: as §1
SK-OV-3 = experiment: Antitumor activity against human SK-OV-3 cells assessed as growth inhibition at 10 uM relative to control; procedure, shortened: as §2
786-0 = experiment: Antitumor activity against human 786-0 cells assessed as growth inhibition at 10 uM relative to control; procedure, shortened: as §1
A498 = experiment: Antitumor activity against human A498 cells assessed as growth inhibition at 10 uM relative to control; procedure, shortened: as §1
ACHN = experiment: Antitumor activity against human ACHN cells assessed as growth inhibition at 10 uM relative to control; procedure, shortened: as §1
CAKI-1 = experiment: Antitumor activity against human CAKI-1 cells assessed as growth inhibition at 10 uM relative to control; procedure, shortened: as §1
RXF 393 = experiment: Antitumor activity against human RXF 393 cells assessed as growth inhibition at 10 uM relative to control; procedure, shortened: as §1
SN12C = experiment: Antitumor activity against human SN12C cells assessed as growth inhibition at 10 uM relative to control; procedure, shortened: as §2
TK-10 = experiment: Antitumor activity against human TK-10 cells assessed as growth inhibition at 10 uM relative to control; procedure, shortened: as §2
PC-3 = experiment: Antitumor activity against human PC-3 cells assessed as growth inhibition at 10 uM relative to control; procedure, shortened: as §1
DU-145 = experiment: Antitumor activity against human DU-145 cells assessed as growth inhibition at 10 uM relative to control; procedure, shortened: as §1
MCF7 = experiment: Antitumor activity against human MCF7 cells assessed as growth inhibition at 10 uM relative to control; procedure, shortened: as §1
BT-549 = experiment: Antitumor activity against human BT-549 cells assessed as growth inhibition at 10 uM relative to control; procedure, shortened: as §1
T47D = experiment: Antitumor activity against human T47D cells assessed as growth inhibition at 10 uM relative to control; procedure, shortened: as §2

COc1cc(/C=N/Nc2nc(-c3ccc(Cl)cc3)c(C#N)c(N3CCOCC3)n2)cc(OC)c1OC
inhibition of growth at 10 µM (CCRF-CEM): 58.1%
inhibition of growth at 10 µM (K562): 51.2%
inhibition of growth at 10 µM (MOLT-4): 65.9%
inhibition of growth at 10 µM (RPMI-8226): 74.6%
inhibition of growth at 10 µM (EKVX): 53.7%
inhibition of growth at 10 µM (NCI-H226): 59.1%
inhibition of growth at 10 µM (NCI-H23): 13.3%
inhibition of growth at 10 µM (NCI-H322M): 16.4%
inhibition of growth at 10 µM (NCI-H522): 31.4%
inhibition of growth at 10 µM (COLO 205): 46.6%
inhibition of growth at 10 µM (HCT-116): 55.4%
inhibition of growth at 10 µM (HCT-15): 48%
inhibition of growth at 10 µM (HT-29): 69.3%
inhibition of growth at 10 µM (KM12): 31.2%
inhibition of growth at 10 µM (SW-620): 10.3%
inhibition of growth at 10 µM (SF-268): 17.6%
inhibition of growth at 10 µM (SF-539): 35.5%
inhibition of growth at 10 µM (SNB-19): 14.8%
inhibition of growth at 10 µM (SNB-75): 48.9%
inhibition of growth at 10 µM (U-251): 43.6%
inhibition of growth at 10 µM (LOX IMVI): 70%
inhibition of growth at 10 µM (Malme-3M): < 1%
inhibition of growth at 10 µM (M14): 48.8%
inhibition of growth at 10 µM (MDA-MB-435): 20.1%
inhibition of growth at 10 µM (SK-MEL-2): 20.4%
inhibition of growth at 10 µM (SK-MEL-28): 14.2%
inhibition of growth at 10 µM (SK-MEL-5): 71%
inhibition of growth at 10 µM (UACC-257): < 1%
inhibition of growth at 10 µM (UACC-62): 31.7%
inhibition of growth at 10 µM (OVCAR-3): 25.9%
inhibition of growth at 10 µM (OVCAR-5): 27.9%
inhibition of growth at 10 µM (OVCAR-8): 46.6%
inhibition of growth at 10 µM (NCI/ADR-RES): 59%
inhibition of growth at 10 µM (SK-OV-3): < 1%
inhibition of growth at 10 µM (786-0): 28.3%
inhibition of growth at 10 µM (A498): 33.7%
inhibition of growth at 10 µM (ACHN): 36.7%
inhibition of growth at 10 µM (CAKI-1): < 1%
inhibition of growth at 10 µM (RXF 393): 30.5%
inhibition of growth at 10 µM (SN12C): 35.4%
inhibition of growth at 10 µM (TK-10): 15.7%
inhibition of growth at 10 µM (PC-3): 45.7%
inhibition of growth at 10 µM (DU-145): 32.2%
inhibition of growth at 10 µM (MCF7): < 35.5%
inhibition of growth at 10 µM (BT-549): 45.7%
inhibition of growth at 10 µM (T47D): 51.8%

N#Cc1c(-c2ccc(Cl)cc2)nc(N/N=C/c2cccc([N+](=O)[O-])c2)nc1N1CCOCC1
inhibition of growth at 10 µM (CCRF-CEM): 25.3%
inhibition of growth at 10 µM (K562): 33.6%
inhibition of growth at 10 µM (MOLT-4): 36.6%
inhibition of growth at 10 µM (RPMI-8226): 43.4%
inhibition of growth at 10 µM (EKVX): 33.8%
inhibition of growth at 10 µM (NCI-H226): 28.7%
inhibition of growth at 10 µM (NCI-H23): < 1%
inhibition of growth at 10 µM (NCI-H322M): 14.3%
inhibition of growth at 10 µM (NCI-H522): 24.1%
inhibition of growth at 10 µM (COLO 205): 14.6%
inhibition of growth at 10 µM (HCT-116): 20.1%
inhibition of growth at 10 µM (HCT-15): 23%
inhibition of growth at 10 µM (HT-29): < 1%
inhibition of growth at 10 µM (KM12): < 1%
inhibition of growth at 10 µM (SW-620): < 1%
inhibition of growth at 10 µM (SF-268): 12.3%
inhibition of growth at 10 µM (SF-539): 17.7%
inhibition of growth at 10 µM (SNB-19): 10%
inhibition of growth at 10 µM (SNB-75): 33.4%
inhibition of growth at 10 µM (U-251): 40.1%
inhibition of growth at 10 µM (LOX IMVI): 26%
inhibition of growth at 10 µM (Malme-3M): < 1%
inhibition of growth at 10 µM (M14): 16.4%
inhibition of growth at 10 µM (MDA-MB-435): 12.1%
inhibition of growth at 10 µM (SK-MEL-2): 10.4%
inhibition of growth at 10 µM (SK-MEL-28): 10.2%
inhibition of growth at 10 µM (SK-MEL-5): 14.9%
inhibition of growth at 10 µM (UACC-257): < 1%
inhibition of growth at 10 µM (UACC-62): 27.6%
inhibition of growth at 10 µM (OVCAR-3): 11.2%
inhibition of growth at 10 µM (OVCAR-5): 10.2%
inhibition of growth at 10 µM (OVCAR-8): 12.5%
inhibition of growth at 10 µM (NCI/ADR-RES): 17.5%
inhibition of growth at 10 µM (SK-OV-3): 11.1%
inhibition of growth at 10 µM (786-0): 13.2%
inhibition of growth at 10 µM (A498): 47.5%
inhibition of growth at 10 µM (ACHN): 21.3%
inhibition of growth at 10 µM (CAKI-1): 28.1%
inhibition of growth at 10 µM (RXF 393): 56.6%
inhibition of growth at 10 µM (SN12C): 10.6%
inhibition of growth at 10 µM (TK-10): 25.6%
inhibition of growth at 10 µM (PC-3): 35.8%
inhibition of growth at 10 µM (DU-145): 13.1%
inhibition of growth at 10 µM (MCF7): < 25.6%
inhibition of growth at 10 µM (BT-549): 27.6%
inhibition of growth at 10 µM (T47D): 42%
